Measurements from different studies.
Target: Serine/threonine-protein kinase PAK 5 (PAK5, Homo sapiens, UniProt Q9P286)

SMILES	test	setting	measurement	value
FC(F)(F)Oc1cccc(-c2cnc3ccc(-c4ccncc4)nn23)c1	enzyme activity, inhibitor, radiometric	5 µM	activity vs control	62%
Cc1cnc(NC2CCOCC2)nc1-n1cnc(C(=O)NC(CN)c2cc(F)cc(Cl)c2)c1 (centres unmarked)	enzyme activity, inhibitor, radiometric	1 µM	remaining activity	83%
CCCS(=O)(=O)Nc1ccc(F)c(C(=O)c2c[nH]c3ncc(-c4ccc(Cl)cc4)cc23)c1F	enzyme activity, inhibitor	1 µM	inhibition	< 10%
Cc1cc(NC(=O)c2cccc3cc(-c4cccc5[nH]nc(N)c45)ccc23)ccc1F	enzyme activity, inhibitor	0.1 µM	activity vs control	88%
O=C(Nc1cnn(-c2csc(C(=O)NC3COC3)c2)c1)Nc1c(F)cccc1Cl	enzyme activity, inhibitor	5 µM	remaining activity	92.9%
COc1cc2ncnc(Nc3ccc(Oc4ccccc4)c(C)c3C)c2cc1OC	enzyme activity, inhibitor	1 µM	inhibition	3%
Nc1nc(Nc2ccc(S(N)(=O)=O)cc2)nn1C(=O)c1c(F)cccc1F	cell-free assay	0.5 µM	remaining signal	85.4%
COc1ccc2cc(OCC3(C(=O)O)CN(C(=O)c4ccc(F)cc4)C3)ccc2c1	cell-free assay, competition with immobilised ligand	1 µM	remaining binding	100%
Nc1ncnc2occ(-c3ccc(NC(=O)Nc4cc(C(F)(F)F)ccc4F)cc3)c12	cell-free assay, inhibitor	20 µM	remaining signal	60%
O=C1NC(c2ccccn2)Sc2ccccc21 (centres unmarked)	cell-free assay, competition with immobilised ligand	1 µM	remaining binding	94%
COc1cc(Cl)c(C(=O)N[C@@H](CN[C@H]2CC[C@@H](N)CC2)Cc2ccc(C#N)cc2)cc1-c1ccc(CN[C@H](C)c2ccc(C)cc2)o1	enzyme activity, inhibitor	1 µM	remaining activity	103%
CC(C)(C)c1nc2c(s1)c1nc(N)ncc1c1ccc(NS(=O)(=O)c3c(F)cccc3F)c(F)c12	enzyme activity, inhibitor, radiometric	1 µM	remaining activity	77%
Cc1ccc(NC(=O)c2ccc(C)c(C(F)(F)F)c2)cc1C#Cc1nn(C2CCC(O)CC2)c2ncnc(N)c12 (centres unmarked)	cell-free assay	10 µM	remaining signal	89%
CCC(=N\O)/C(C)=C/c1ccc(F)cc1	cell-free assay, competition with immobilised ligand	1 µM	remaining binding	100%
COc1cc(Nc2cnc(C#N)c(O[C@H](C)CN(C)C)n2)ncc1-c1cnn(C)c1	enzyme activity, inhibitor, radiometric	1 µM	remaining activity	93%
Nc1c(C(=O)NCc2ccc(C(=O)NCCCC3CCCCC3)cc2)cnn1-c1ccccc1	cell-free assay, competition with immobilised ligand	0.1 µM	remaining binding	100%
O=C1NC(=O)c2cc(Nc3ccc(F)cc3)c(Nc3ccc(F)cc3)cc21	cell-free assay	0.5 µM	remaining signal	96.4%
CCN(CC)CCNC(=O)c1c(C)[nH]c(/C=C2\C(=O)Nc3ccc(F)cc32)c1C	enzyme activity, inhibitor	0.3 µM	inhibition	-4%
CN(C)C(=O)Cn1cc(-c2nc(C3(c4ccc(-c5cnc(N)nc5)cc4)CC3)no2)cn1	cell-free assay, competition with immobilised ligand	1 µM	remaining binding	88%
C[C@H]1CCN(c2nccc(-c3cnn4ncccc34)n2)C1	binding	1 µM	remaining binding	100%
Cn1c(=O)n(-c2ccc(C(C)(C)C#N)cc2)c2c3cc(-c4cnc5ccccc5c4)ccc3ncc21	enzyme activity, inhibitor	10 µM	remaining activity	90%
CN1CCN(c2cnc3c(C4CCN(C(=O)c5ccc(OC(F)(F)F)cc5N)CC4)ncnc3c2)CC1	cell-free assay, competition with immobilised ligand	1 µM	remaining binding	100%
CN1CC(Oc2cnc(C#N)cc2-c2ccn3nc(NC(=O)C4CC4)cc3c2)C1	enzyme activity, inhibitor	1 µM	inhibition	3%
Nc1nc(NC2CCCCC2)sc1C(=O)c1ccccc1	enzyme activity, inhibitor	10 µM	remaining activity	103%
N#CCCc1ccc2c(c1)-c1[nH]c3ccc([N+](=O)[O-])cc3c1CC(=O)N2	cell-free assay	0.5 µM	remaining signal	60.3%
CCS(=O)(=O)c1cc2cc(C[C@](O)(CC(C)(C)c3ccc(F)cc3C(N)=O)C(F)(F)F)[nH]c2cn1	cell-free assay, competition with immobilised ligand	1 µM	remaining binding	100%
CC(C)(O)[C@H]1CC[C@H](Nc2ccc3ncc(-c4cccc(C(F)(F)F)c4)n3n2)CC1	enzyme activity, inhibitor	1 µM	remaining activity	98.1%
C[C@@H]1CN(c2cc(-c3nn(C)c4ccc(OC5(C)CC5)cc34)ncn2)C[C@H](C)O1	cell-free assay, competition with immobilised ligand	1 µM	remaining binding	84%
CNC(=O)c1cc(Oc2ccc(NC(=O)Nc3ccc(Cl)c(C(F)(F)F)c3)cc2)ccn1	enzyme activity, inhibitor	0.3 µM	inhibition	-18%
